What was measured:
B16 [1] = assay: MST of treated animal over control when administered at a dose of 2.5 mg/kg intraperitoneally on Q01Dx01 treatment schedule in B16 melanocarcinoma cell lines; type: functional, Mus musculus; conditions: route intraperitoneal
Summary of the method: (§1)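 B16 melanocarcinoma: C57Bl/6 mice implanted sc with cell suspension on day 0; single ip dose in 0.15 M NaCl saline given on day 1. Median survival time was recorded in days, with toxicity taken as survivors on day 5. T/C% = treated MST/control MST × 100; >125% is considered significant.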

B16 [2] = assay: Median survival time of […] melanocarcinoma cell line after a dose of 10 mg/kg administered intraperitoneally on Q01Dx01 treatment schedule; type: functional, Mus musculus; conditions: route intraperitoneal; summary of the method: as §1
L1210 [3] = assay: MST of treated animal over control when administered at a dose of 5 mg/kg intraperitoneally on Q01Dx05 treatment schedule in L1210 cell lines; type: functional, Mus musculus; conditions: route intraperitoneal
Summary of the method: (§2)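 L1210 leukaemia: DBA/2 mice inoculated ip with 10^5 cells on day 0, with ip drug in 0.15 M NaCl saline on the stated schedule. The read-out was median survival time in days, with toxicity taken as survivors on day 5. T/C% = treated MST/control MST × 100; >125% is considered significant.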

L1210 [4] = assay: MST of treated animal over control when administered at a dose of 5 mg/kg intraperitoneally on Q01Dx09 treatment schedule in L1210 cell lines; type: functional, Mus musculus; conditions: route intraperitoneal; summary of the method: as §2
L1210 [5] = assay: Median survival time of L1210 cell line after a dose of 2.5 mg/kg administered intraperitoneally on Q01Dx09 treatment schedule; type: functional, Mus musculus; conditions: route intraperitoneal; summary of the method: as §2
L1210 [6] = assay: Median survival time of L1210 cell line after a dose of 20 mg/kg administered intraperitoneally on Q01Dx01 treatment schedule; type: functional, Mus musculus; conditions: route intraperitoneal; summary of the method: as §2
L1210 [7] = assay: Median survival time of L1210 cell line after a dose of 5 mg/kg administered intraperitoneally on Q01Dx05 treatment schedule; type: functional, Mus musculus; conditions: route intraperitoneal; summary of the method: as §2
L1210 [8] = assay: Number of survivors of L1210 cell line on day 5/ number of treated mice at a dose of 9ip injection of 2.5 mg/kg on Q01Dx09 treatment schedule; 10/10; type: functional, Mus musculus
L1210 [9] = assay: MST of treated animal over control when administered at a dose of 10 mg/kg intraperitoneally on Q01Dx01 treatment schedule in L1210 cell lines; type: functional, Mus musculus; conditions: route intraperitoneal; summary of the method: as §2
L1210 [10] = assay: Median survival time of L1210 cell line after a dose of 10 mg/kg administered intraperitoneally on Q01Dx02 treatment schedule; type: functional, Mus musculus; conditions: route intraperitoneal; summary of the method: as §2
L1210 [11] = assay: Median survival time of L1210 cell line after a dose of 10 mg/kg administered intraperitoneally on Q01Dx05 treatment schedule; type: functional, Mus musculus; conditions: route intraperitoneal; summary of the method: as §2
L1210 [12] = assay: Number of survivors of L1210 cell line on day 5/ number of treated mice at a dose of 1 i.p. injection of 10 mg/kg on Q01Dx01 treatment schedule; 10/10; type: functional, Mus musculus; conditions: route intraperitoneal
L1210 [13] = assay: Number of survivors of L1210 cell line on day 5/ number of treated mice at a dose of 1 i.p. injection of 20 mg/kg on Q01Dx01 treatment schedule; 10/10; type: functional, Mus musculus; conditions: route intraperitoneal
L1210 [14] = assay: Number of survivors of L1210 cell line on day 5/ number of treated mice at a dose of 2 ip injection of 15 mg/kg on Q01Dx02 treatment schedule; 10/10; type: functional, Mus musculus; conditions: route intraperitoneal
L1210 [15] = assay: Number of survivors of L1210 cell line on day 5/ number of treated mice at a dose of 5ip injection of 5 mg/kg on Q01Dx05 treatment schedule; 10/10; type: functional, Mus musculus
P388 [16] = assay: Number of survivors of P388 lymphocytic leukemia cell line on day 5/ number of treated mice at a dose of 1 i.v. injection of 5 mg/kg on Q01Dx01 treatment schedule; 10/10; type: functional, Mus musculus; conditions: route intravenous
P388 [17] = assay: Number of survivors of P388 lymphocytic leukemia cell line on day 5/ number of treated mice at a dose of 7po injection of 10 mg/kg on Q01Dx07 treatment schedule; 10/10; type: functional, Mus musculus
P388 [18] = assay: MST of treated animal over control when administered at a dose of 10 mg/kg perorally on Q01Dx07 treatment schedule; type: functional, Mus musculus; conditions: route oral
Summary of the method: (§3)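 P388 leukaemia: DBA/2 mice inoculated with 10^6 cells on day 0; treatment began day 1 at the stated route and schedule. Drug was dissolved in 0.15 M NaCl saline. The read-out was median survival time (MST, days), with toxicity taken as survivors on day 5. T/C% = treated MST/control MST × 100; ≥125% is considered significant.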

P388 [19] = assay: MST of treated animal over control when administered at a dose of 5 mg/kg intraperitoneally on Q01Dx05 treatment schedule; type: functional, Mus musculus; conditions: route intraperitoneal; summary of the method: as §3
P388 [20] = assay: MST of treated animal over control when administered at a dose of 5 mg/kg intraperitoneally on Q01Dx09 treatment schedule; type: functional, Mus musculus; conditions: route intraperitoneal; summary of the method: as §3
P388 [21] = assay: MST of treated animal over control when administered at a dose of 5 mg/kg intravenously on Q01Dx01 treatment schedule; type: functional, Mus musculus; conditions: route intravenous; summary of the method: as §3
P388 [22] = assay: Number of survivors of P388 lymphocytic leukemia cell line on day 5/ number of treated mice at a dose of 1 i.p. injection of 10 mg/kg on Q01Dx01 treatment schedule; 10/10; type: functional, Mus musculus; conditions: route intraperitoneal
P388 [23] = assay: Number of survivors of P388 lymphocytic leukemia cell line on day 5/ number of treated mice at a dose of 1 i.p. injection of 20 mg/kg on Q01Dx01 treatment schedule; 10/10; type: functional, Mus musculus; conditions: route intraperitoneal
P388 [24] = assay: Median survival time of P388 lymphocytic leukemia cell line after a dose of 10 mg/kg administered intraperitoneally on Q01Dx01 treatment schedule; type: functional, Mus musculus; conditions: route intraperitoneal; summary of the method: as §3
P388 [25] = assay: Median survival time of P388 lymphocytic leukemia cell line after a dose of 2.5 mg/kg administered intraperitoneally on Q01Dx09 treatment schedule; type: functional, Mus musculus; conditions: route intraperitoneal; summary of the method: as §3
P388 [26] = assay: Median survival time of P388 lymphocytic leukemia cell line after a dose of 5 mg/kg administered intraperitoneally on Q01Dx05 treatment schedule; type: functional, Mus musculus; conditions: route intraperitoneal; summary of the method: as §3
Sarcoma-180 [27] = assay: Median survival time of sarcoma 180 cell line after a dose of 20 mg/kg administered intraperitoneally on Q01Dx01 treatment schedule; type: functional, Mus musculus; conditions: route intraperitoneal
Summary of the method: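 Sarcoma 180 was inoculated ip in Swiss mice (10^6 cells, day 0), and drug was given ip in 0.15 M NaCl saline. Median survival time was recorded in days; antitumor activity was expressed as treated MST over control MST ×100, significant above 125%.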

Salmonella typhimurium [28] = assay: Mutagenesis test was performed at 10 uM concentration in Salmonella Typhimurium TA 100; type: functional, Salmonella enterica subsp. enterica serovar Typhimurium
Summary of the method: (§4)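 Salmonella typhimurium his auxotrophs TA98 and TA100 were tested by liquid suspension without metabolic activation. Overnight Oxoid nutrient broth cultures were subcultured, grown 2 h, then exposed to drug for 5 h. Cells were washed, resuspended to A650 2.50, and plated in top agar (0.6% agar, 0.6% NaCl). His+ revertants per plate were counted after 48 h at 37 °C; values are means of three assays.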

Salmonella typhimurium [29] = assay: Mutagenesis test was performed at 10 uM concentration in Salmonella Typhimurium TA 98; type: functional, Salmonella enterica subsp. enterica serovar Typhimurium; summary of the method: as §4
Salmonella typhimurium [30] = assay: Mutagenesis test was performed at 20 uM concentration in Salmonella Typhimurium TA 100; type: functional, Salmonella enterica subsp. enterica serovar Typhimurium; summary of the method: as §4
Sarcoma-180 [31] = assay: Number of survivors of sarcoma 180 cell line on day 5/ number of treated mice at a dose of 1 ip injection of 10 mg/kg on Q01Dx01 treatment schedule; 10/10; type: functional, Mus musculus; conditions: route intraperitoneal

`O=C1C(N2CC2)=C(N2CC2)C(=O)c2ncncc21` showed a T/C (B16 [1]) of 121%, an MST (B16 [2]) of 20.8 days and a T/C (L1210 [3]) of 108%. It also gave a T/C (L1210 [4]) of 109%, an MST (L1210 [5]) of 9.1 days and an MST (L1210 [6]) of 9.4 days. The MST (L1210 [7]) was 9.1 days, the “Toxicity Survivors” value (L1210 [8]) was 10 and the T/C (L1210 [9]) was 114%. The MST (L1210 [10]) was 9 days, the MST (L1210 [11]) was 9.1 days and the “Toxicity Survivors” value (L1210 [12]) was 10. The “Toxicity Survivors” value (L1210 [13]) was 10, the “Toxicity Survivors” value (L1210 [14]) was 10 and the “Toxicity Survivors” value (L1210 [15]) was 10. The “Toxicity Survivors” value (P388 [16]) was 10, the “Toxicity Survivors” value (P388 [17]) was 10 and the T/C (P388 [18]) was 100%. For the same molecule, the T/C (P388 [19]) was 138%, the T/C (P388 [20]) was 148% and the T/C (P388 [21]) was 103%. The “Toxicity Survivors” value (P388 [22]) was 10, the “Toxicity Survivors” value (P388 [23]) was 10 and the MST (P388 [24]) was 9.5 days. The MST (P388 [25]) was 10.4 days, the MST (P388 [26]) was 10.4 days and the MST (Sarcoma-180 [27]) was 19 days. The Revertants/plate (Salmonella typhimurium [28]) was 97, the Revertants/plate (Salmonella typhimurium [29]) was 89 and the Revertants/plate (Salmonella typhimurium [30]) was 108. The “Toxicity Survivors” value (Sarcoma-180 [31]) was 10.
